Source: PubChem BioAssay (several laboratories)
DAX1 inh-1 – DAX1 (NR0B1) inhibition, primary screen | HEK293T StAR-luciferase reporter, SF-1/DAX-1 repression relief | inhibition, % at 6.8 µM | 370,000 tested, 1.1% active | AID 652010;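 active means inhibition above the mean over all tested compounds plus 3 SD, cut at about 3.6% in these data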;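 further: 0% = DAX-1 cells with DMSO and 100% = cells lacking DAX-1 with DMSO; higher inhibition means more luminescence from relief of DAX-1 repression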
DAX1 inh-2 – NR0B1 (DAX1) inhibition; AID 504766; P51843; 340,000 tested, 0.99% active; inhibition, % at 6.75 µM; HEK293 Gal4-DAX1 luciferase reporter, luminescence;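 active means inhibition above the mean over all tested compounds plus 3 SD, cut at about 4.2% in these data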;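 further: 0% = DAX1-transfected cells with DMSO and 100% = empty-vector control cells with DMSO; inhibition shows as a rise in luminescence from relieved DAX1 repression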
Target sequence (P51843 207-470 limits assumed): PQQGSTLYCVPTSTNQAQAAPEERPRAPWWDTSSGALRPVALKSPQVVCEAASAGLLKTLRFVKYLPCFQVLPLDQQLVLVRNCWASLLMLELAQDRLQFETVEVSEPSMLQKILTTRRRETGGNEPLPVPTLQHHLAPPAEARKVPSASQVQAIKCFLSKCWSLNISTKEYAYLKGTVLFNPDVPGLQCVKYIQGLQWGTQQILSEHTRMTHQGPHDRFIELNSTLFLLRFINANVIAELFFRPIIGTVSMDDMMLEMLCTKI
NR2E3 ag-1 – agonists of human NR2E3 nuclear receptor; inhibition of corepressor binding, % at 3.98 µM; 360,000 tested, 0.35% active; Q9Y5X4; CHO-S Gal4-NCOR/VP16-NR2E3 two-hybrid, luciferase;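 active means inhibition above the mean of all tested compounds plus 3 SD, cut at about 70% in these data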;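 further: 0% = DMSO with NR2E3 transfected cells and 100% = cells lacking NR2E3 construct; higher means lower luciferase signal from less NR2E3 corepressor binding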
JMJD2C inh – inhibitors of human GASC-1 (JMJD2C) demethylase | Q9H3R0 | GST-JMJD2C(1-420) H3K9me3 demethylation, DELFIA europium | inhibition, % at 2.35 µM | 330,000 tested, 0.069% active | AID 2099;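 active means more than half of a compound's replicate wells show inhibition beyond 50%, single wells judged on their own value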;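 further: signal counts dimethyl H3K9 product captured on neutravidin plate; 0% = median of DMSO wells and 100% = 0.3 times that DMSO median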
Target sequence (Q9H3R0 1-420 limits assumed): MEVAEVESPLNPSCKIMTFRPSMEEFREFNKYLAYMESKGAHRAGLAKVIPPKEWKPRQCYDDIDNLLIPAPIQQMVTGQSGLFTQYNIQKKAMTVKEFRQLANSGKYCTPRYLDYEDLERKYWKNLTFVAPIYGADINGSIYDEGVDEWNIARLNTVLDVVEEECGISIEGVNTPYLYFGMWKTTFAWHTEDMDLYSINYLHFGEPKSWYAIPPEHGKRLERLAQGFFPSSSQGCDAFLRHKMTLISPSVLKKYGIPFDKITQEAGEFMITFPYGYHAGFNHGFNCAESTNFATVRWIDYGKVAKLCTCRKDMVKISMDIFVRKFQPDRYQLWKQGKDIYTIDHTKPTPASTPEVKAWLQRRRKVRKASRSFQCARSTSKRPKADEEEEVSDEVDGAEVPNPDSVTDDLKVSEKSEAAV
NR2E3 ag-2 – NR2E3 (human) agonism; Q9Y5X4; GST-NR2E3/biotin-RetCOR TR-FRET, 1536-well; inhibition of corepressor binding, % at 4.78 µM; 320,000 tested, 0.12% active; AID 2300;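 active means percent inhibition above the cutoff of mean plus 3 SD of all tested compounds, set per screening campaign, cut at about 20% in these data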;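 further: 0% = DMSO wells and 100% = biotin wells as full block of FRET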
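Material: NR2E3–RetCOR corepressor complex / Amount: 1.35 nM GST-NR2E3 / Medium: Tris pH 7.5 / Compound: single nominal compound dose of 4.8 µM / Incubation: 5 h at 4 °C / Technique: TR-FRET, Eu(K)-anti-GST donor, streptavidin-D2 acceptor, ex 340, em 617/671 nm / Read-out basis: percent loss of FRET ratio relative to control wells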
SMARCA2 activ – SMARCA2 function activation, primary screen | MG213 cells, MMTV-luciferase reporter, dexamethasone, overnight | activation, % at 9.1 µM | 370,000 tested, 1% active | AID 652017; in the data active means activation above about 7.8%;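 further: 0% = vehicle wells and 100% = reference activator wells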
DAX1 inh confirm – NR0B1 (human) inhibition, confirmation | AID 652134 | HEK293T StAR-promoter luciferase reporter, SF-1/DAX-1 repression | 2,400 tested, 87% active | shares compounds with DAX1 inh-1 | inhibition, % at 6.8 µM;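 active means inhibition above the average of every tested compound plus 3 SD, cut at about 3.8% in these data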;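 further: 0% = DAX-1 cells with DMSO and 100% = no DAX-1 control cells with DMSO; active compounds raise luminescence by relieving repression of the StAR reporter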
SF1 mutant ctr – nonselective inhibitor or artifact in SF-1 mutant DAX1 counter-screen; shares compounds with DAX1 inh-1; HEK293 StAR-luciferase, SF-1 AF2 mutant, luminescence; inhibition, % at 6.8 µM; 2,400 tested, 78% active; AID 652136;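 active means inhibition above the mean of all tested compounds plus 3 SD, cut at about 3% in these data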;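 further: 0% = DAX-1 transfected cells with DMSO and 100% = cells without DAX-1 with DMSO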
An asterisk follows results filed as active. Sampled rows, rich in hits. Any-hit rate of the full collection: about 3.2%.

`O=C(NCc1cccs1)C1CCN(S(=O)(=O)c2cccc3ccccc23)CC1` gave DAX1 inh-1 0 and SMARCA2 activ -2.
For Clc1cccc(CSc2ncnc3sc4c(c23)CCCC4)c1 the results were DAX1 inh-1 -1 and SMARCA2 activ -3.
For COCCCN1C(=O)[C@H](CC(=O)N2CCN(C(=O)c3ccco3)CC2)[C@]2(C(=O)OC)CCCCC=C12 the results were DAX1 inh-1 1 and SMARCA2 activ -4.
CN(C)c1ccc(-c2csc(C(O)c3ccccc3)n2)cc1 (stereo not drawn) was read as DAX1 inh-1 6.4*, NR2E3 ag-1 -168, SMARCA2 activ 6, DAX1 inh confirm 9.5* and SF1 mutant ctr 8.6*.
For Cc1ccc(-n2c(C)nc3oc4ccccc4c(=O)c3c2=O)cc1 the results were DAX1 inh-1 4.5*, DAX1 inh-2 2, NR2E3 ag-1 -111, JMJD2C inh 6, NR2E3 ag-2 0, SMARCA2 activ 3, DAX1 inh confirm 8.5* and SF1 mutant ctr 6.1*.
Screening NC(=O)C1CCCN(C(=O)c2ccc(-c3cccc(Cl)c3Cl)o2)C1 (stereo not drawn) returned DAX1 inh-1 5.6*, DAX1 inh-2 0, NR2E3 ag-1 -138, SMARCA2 activ 0, DAX1 inh confirm 9.2* and SF1 mutant ctr 4.8*.
`C=CCN(C(=O)[C@@H](CCCC)[C@@H](O)c1ccc2ccccc2c1)c1ccccc1` gave DAX1 inh-1 -1 and SMARCA2 activ -2.
For COc1cccc2cc(-c3csc(NC(=O)CCC(=O)NCCCN4CCC(C)CC4)n3)c(=O)oc12 the results were DAX1 inh-1 4.5*, DAX1 inh-2 -3, NR2E3 ag-1 -139, JMJD2C inh 0, NR2E3 ag-2 -2, SMARCA2 activ 4, DAX1 inh confirm 16* and SF1 mutant ctr 3.8*.
Screening CC12CCC(=O)N1C(C(=O)NNC(=O)c1ccc(Br)cc1)CS2 (stereo not drawn) returned DAX1 inh-1 5.5*, DAX1 inh-2 2, NR2E3 ag-1 3, JMJD2C inh 1, NR2E3 ag-2 1, SMARCA2 activ -5, DAX1 inh confirm 1 and SF1 mutant ctr -1.
O=C(c1ccc(Br)cc1)N1CCN(c2ccccn2)CC1 was read as DAX1 inh-1 0, DAX1 inh-2 0, NR2E3 ag-1 6 and SMARCA2 activ -4.
`CCOC(=O)[C@@]12CN(C(=O)OC(C)(C)C)CC=C1N(Cc1ccc(OC)cc1)C(=O)[C@H]2CC(=O)NCC1CCCCC1` gave DAX1 inh-1 -1 and SMARCA2 activ -2.
Screening COc1ccc(/C=C/c2cc(O)cc(OC3OC(CO)C(O)C(O)C3O)c2)cc1 (stereo not drawn) returned DAX1 inh-1 8.8*, DAX1 inh-2 0, NR2E3 ag-1 -105, SMARCA2 activ 3, DAX1 inh confirm 16* and SF1 mutant ctr 8.2*.
Screening C/C(=N\NC(=O)c1nn(C)c(C)c1Br)c1ccc(NC(=O)C2CCCC2)cc1 returned DAX1 inh-1 8.9*, DAX1 inh-2 2, NR2E3 ag-1 -144, JMJD2C inh 2, SMARCA2 activ 3, DAX1 inh confirm 2 and SF1 mutant ctr -1.
CC(=O)Nc1ccc(/C=N/Nc2nc3ccccc3s2)cc1 was read as DAX1 inh-1 5.6*, DAX1 inh-2 4.8*, NR2E3 ag-1 -167, JMJD2C inh 5, SMARCA2 activ 3, DAX1 inh confirm 15* and SF1 mutant ctr 9.9*.
For O=c1c2c(nc3cc(-c4ccccc4Cl)[nH]n13)CCS2 the results were DAX1 inh-1 5.6*, DAX1 inh-2 2, NR2E3 ag-1 -178, JMJD2C inh 13, NR2E3 ag-2 0, SMARCA2 activ 6, DAX1 inh confirm 3.9* and SF1 mutant ctr 3.4*.
`CC(C)N1CCC2(CC1)Oc1ccc(Br)cc1C1CC(c3cccnc3)=NN12` (stereo not drawn) gave DAX1 inh-1 1, DAX1 inh-2 2, NR2E3 ag-1 -6, JMJD2C inh 6, NR2E3 ag-2 -1 and SMARCA2 activ -2.
For Cc1ccc2c(c1)C(CS(=O)(=O)NCCc1ccccc1)NC2 (stereo not drawn) the results were DAX1 inh-1 -1 and SMARCA2 activ -3.
O=S(=O)(Nc1cccc(-c2ccc(N3CCCCCC3)nn2)c1)c1cccc(F)c1 was read as DAX1 inh-1 4.6*, DAX1 inh-2 1, NR2E3 ag-1 -67, JMJD2C inh 8, NR2E3 ag-2 -1, SMARCA2 activ 6, DAX1 inh confirm 6.9* and SF1 mutant ctr 4.4*.
`Cc1nc2cc(NC(=O)Nc3ccccc3Cl)ccc2n1C` gave DAX1 inh-1 12*, DAX1 inh-2 -2, NR2E3 ag-1 -167, JMJD2C inh -3, NR2E3 ag-2 2, SMARCA2 activ 7, DAX1 inh confirm 19* and SF1 mutant ctr 8.4*.
`CC(=O)Oc1ccc2c(=O)c(-c3nc4ccccc4s3)coc2c1` gave DAX1 inh-1 5.7*, DAX1 inh-2 0, NR2E3 ag-1 -144, JMJD2C inh -7, NR2E3 ag-2 -1, SMARCA2 activ 3, DAX1 inh confirm 5.7* and SF1 mutant ctr 2.
For CCn1c(COc2ccc(Cl)cc2)nnc1SCC(=O)Nc1ccccc1-c1ccccc1 the results were DAX1 inh-1 -3 and SMARCA2 activ -5.
For Cc1cccc(-c2nc(N)nc(N)n2)c1 the results were DAX1 inh-1 1, DAX1 inh-2 1, NR2E3 ag-1 -24, JMJD2C inh -22, NR2E3 ag-2 -5 and SMARCA2 activ 2.
Cc1nc2ccc(NC(=O)Cc3ccccc3F)cc2s1 was read as DAX1 inh-1 5.3*, DAX1 inh-2 2, NR2E3 ag-1 -99, JMJD2C inh -2, NR2E3 ag-2 0, SMARCA2 activ 3, DAX1 inh confirm 11* and SF1 mutant ctr 6.9*.
For O[C@H](COc1ccc(Cl)cc1)CN1CCC(C(O)(c2ccccc2)c2ccccc2)CC1 the results were DAX1 inh-1 0 and SMARCA2 activ -5.
For O=C(Nc1ccc(Cl)cc1)Nc1ccccc1C(=O)O the results were DAX1 inh-1 5.3*, DAX1 inh-2 -2, NR2E3 ag-1 -105, JMJD2C inh -37, NR2E3 ag-2 2, SMARCA2 activ 3, DAX1 inh confirm 9.0* and SF1 mutant ctr 4.0*.
